The results in this text go back to ChEMBL document CHEMBL1134607, “Synthesis and structure-activity relationships of a new model of arylpiperazines. Study of the 5-HT(1a)/alpha(1)-adrenergic receptor affinity by classical hansch analysis, artificial neural networks, and computational simulation of ligand recognition” (J Med Chem, 2001).

Some results are limits rather than exact numbers.

The target of test [1] is T1, 5-hydroxytryptamine receptor 1A (Rattus norvegicus, UniProt P19327).
T1 sequence (P19327 whole entry): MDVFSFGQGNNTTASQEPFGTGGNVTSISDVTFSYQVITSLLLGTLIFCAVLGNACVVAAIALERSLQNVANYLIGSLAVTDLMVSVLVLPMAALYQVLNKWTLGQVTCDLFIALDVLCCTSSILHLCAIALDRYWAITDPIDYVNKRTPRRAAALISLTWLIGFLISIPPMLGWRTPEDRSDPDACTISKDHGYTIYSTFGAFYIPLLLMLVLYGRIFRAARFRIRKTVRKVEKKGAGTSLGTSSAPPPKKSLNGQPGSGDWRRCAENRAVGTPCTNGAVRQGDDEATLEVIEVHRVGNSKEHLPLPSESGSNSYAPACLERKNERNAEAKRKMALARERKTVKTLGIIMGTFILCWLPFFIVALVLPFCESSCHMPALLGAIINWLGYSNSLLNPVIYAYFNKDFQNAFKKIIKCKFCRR
Kind of test: In vitro binding affinity towards 5-hydroxytryptamine 1A receptor in rat cerebral cortex membranes. The class given is cell membranes, Membrane. The method in brief:
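Rat cerebral cortex membranes, washed and preincubated 10 min at 37 °C. About 1 mg protein incubated 15 min at 37 °C with 0.6 nM [3H]8-OH-DPAT in 50 mM Tris-HCl pH 7.4 containing 10 nM clonidine and 30 nM prazosin. Nonspecific binding with 10 µM 5-HT. Triplicates, filtration, scintillation counting. Ki by Cheng-Prusoff from fitted IC50. Prescreen at 10^-6 M, full curves if displacement ≥55%.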

The target in test [2] is T2, Adrenergic receptor alpha-1 (Rattus norvegicus, UniProt P15823+P23944+P43140).
T2 sequence (P15823 whole entry): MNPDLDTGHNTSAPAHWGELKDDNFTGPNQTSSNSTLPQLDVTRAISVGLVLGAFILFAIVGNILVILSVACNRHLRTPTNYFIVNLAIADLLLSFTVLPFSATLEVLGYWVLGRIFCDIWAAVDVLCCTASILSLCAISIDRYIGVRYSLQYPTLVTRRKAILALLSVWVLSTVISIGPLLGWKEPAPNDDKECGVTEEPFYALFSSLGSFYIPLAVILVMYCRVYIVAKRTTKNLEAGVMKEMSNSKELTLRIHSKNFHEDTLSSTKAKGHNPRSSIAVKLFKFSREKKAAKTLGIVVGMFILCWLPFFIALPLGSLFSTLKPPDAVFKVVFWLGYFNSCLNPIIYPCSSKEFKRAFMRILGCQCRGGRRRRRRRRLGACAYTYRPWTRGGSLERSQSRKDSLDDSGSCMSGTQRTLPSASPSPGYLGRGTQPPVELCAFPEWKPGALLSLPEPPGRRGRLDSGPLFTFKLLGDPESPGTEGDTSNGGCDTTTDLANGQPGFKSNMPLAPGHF
T2 sequence (P23944 whole entry): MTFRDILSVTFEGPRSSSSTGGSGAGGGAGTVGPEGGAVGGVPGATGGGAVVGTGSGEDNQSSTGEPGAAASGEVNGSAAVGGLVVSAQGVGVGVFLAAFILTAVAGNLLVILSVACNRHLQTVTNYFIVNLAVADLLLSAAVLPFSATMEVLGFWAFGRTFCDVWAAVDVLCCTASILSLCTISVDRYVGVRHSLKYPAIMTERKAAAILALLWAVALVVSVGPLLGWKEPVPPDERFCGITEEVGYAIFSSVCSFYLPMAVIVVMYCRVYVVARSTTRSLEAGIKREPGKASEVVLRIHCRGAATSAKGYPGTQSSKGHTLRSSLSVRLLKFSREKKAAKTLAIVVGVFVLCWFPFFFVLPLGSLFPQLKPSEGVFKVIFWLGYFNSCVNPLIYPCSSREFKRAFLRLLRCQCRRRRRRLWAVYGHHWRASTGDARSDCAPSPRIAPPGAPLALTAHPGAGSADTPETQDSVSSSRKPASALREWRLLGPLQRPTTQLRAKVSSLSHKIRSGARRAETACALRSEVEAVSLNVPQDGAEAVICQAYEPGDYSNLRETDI
T2 sequence (P43140 whole entry): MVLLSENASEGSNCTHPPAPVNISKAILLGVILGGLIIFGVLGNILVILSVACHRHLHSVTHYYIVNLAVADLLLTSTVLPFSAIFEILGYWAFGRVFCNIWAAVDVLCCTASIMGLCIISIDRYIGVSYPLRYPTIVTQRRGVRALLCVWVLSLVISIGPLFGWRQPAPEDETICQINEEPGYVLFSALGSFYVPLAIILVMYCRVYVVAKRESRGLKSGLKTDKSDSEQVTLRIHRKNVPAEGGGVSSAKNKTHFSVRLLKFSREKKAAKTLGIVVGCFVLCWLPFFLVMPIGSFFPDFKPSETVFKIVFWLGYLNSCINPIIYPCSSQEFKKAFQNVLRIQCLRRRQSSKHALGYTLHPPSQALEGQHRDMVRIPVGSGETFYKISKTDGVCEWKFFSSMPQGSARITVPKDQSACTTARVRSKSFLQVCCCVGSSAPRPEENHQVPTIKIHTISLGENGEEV
The test is described as follows: In vitro binding affinity towards alpha-1 adrenergic receptor in rat cerebral cortex membranes. The test is classed as cell membranes, Membrane. The method in brief:
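Rat cerebral cortex membranes in 50 mM Tris-HCl, 10 mM MgCl2, pH 7.4. About 250 µg protein incubated 30 min at 25 °C with 0.2 nM [3H]prazosin. Nonspecific binding with 10 µM phentolamine. Triplicates, filtration, scintillation counting. Ki by Cheng-Prusoff from iteratively fitted IC50. Prescreen at 10^-6 M, dose-response curves if displacement ≥55%.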

Turning to `CC(C)C(=O)Nc1cccc(N2CCN(CCCCN3C(=O)C4CCCN4C3=O)CC2)c1.Cl` (configuration not stated), the inhibition constant (Ki) in test [1] stood at 193 nM; in test [2] it was 5425 nM.

`COc1ccccc1N1CCN(CCCCN2CC(=O)N3CCCC3C2=O)CC1` (configuration not stated): the Ki stood at 12 nM in test [1] and 25 nM in test [2].

As for `CCCCOc1ccccc1N1CCN(CCCCN2CC(=O)N3CCCC3C2=O)CC1` (configuration not stated), the Ki came to 8.7 nM in test [1] and 10.5 nM in test [2].

Turning to `CCCNC(=O)c1ccccc1N1CCN(CCCCN2CC(=O)N3CCCC3C2=O)CC1` (configuration not stated), the Ki in test [1] came to 1230 nM; in test [2], 1354 nM.

As to `Nc1cccc(N2CCN(CCCCN3C(=O)C4CCCCN4C3=O)CC2)c1` (configuration not stated), the results for the Ki in test [1] and in test [2] were 68 nM and 231 nM, respectively.

In the case of `CCCCOc1ccccc1N1CCN(CCCN2CC(=O)N3CCCCC3C2=O)CC1` (configuration not stated), the values for the Ki in test [1] and in test [2] were 92 nM and 13 nM, respectively.

On to `O=C1C2CCCCN2C(=O)N1CCCCN1CCN(c2ccccc2Oc2ccccc2)CC1` (configuration not stated), for which the Ki was determined as 0.6 nM in test [1] and 2.4 nM in test [2].

In the case of `O=C1C2CCCCN2C(=O)CN1CCCN1CCN(c2cccc(C(F)(F)F)c2)CC1` (configuration not stated), the Ki in test [1] was 179 nM; in test [2], 339 nM.

On to `COc1ccccc1N1CCN(CCCN2CC(=O)N3CCCCC3C2=O)CC1` (configuration not stated), for which the Ki was found to be 143 nM in test [1] and 29 nM in test [2].

For the compound `CCS(=O)(=O)Nc1cccc(N2CCN(CCCCN3C(=O)C4CCCN4C3=O)CC2)c1` (configuration not stated), in test [2], the Ki is given as over 1000 nM.

For `Cc1ccccc1N1CCN(CCCN2C(=O)C3CCCCN3C2=O)CC1` (configuration not stated), the Ki in test [1] came to 220 nM; in test [2] it was 5.7 nM.

In test [2], `Cc1ccccc1N1CCN(CCCCN2C(=O)C3CCCN3C2=O)CC1` (configuration not stated) gave a Ki of 7 nM.

Take `CCCNC(=O)c1ccccc1N1CCN(CCCN2C(=O)C3CCCN3C2=O)CC1` (configuration not stated): the figures for the Ki in test [1] and in test [2] were 808 nM and 608 nM, respectively.

`N#Cc1ccccc1N1CCN(CCCN2C(=O)C3CCCCN3C2=O)CC1` (configuration not stated): the Ki in test [1] was 65 nM; in test [2] it was 8.2 nM.

On to `N#Cc1ccccc1N1CCN(CCCCN2CC(=O)N3CCCCC3C2=O)CC1` (configuration not stated), for which the Ki in test [1] amounted to 15 nM; in test [2], 30 nM.

For the compound `CCCOC(=O)c1ccccc1N1CCN(CCCN2C(=O)C3CCCCN3C2=O)CC1` (configuration not stated), the Ki in test [1] is 46 nM; in test [2] it was 13 nM.

`Cc1ccccc1N1CCN(CCCCN2CC(=O)N3CCCCC3C2=O)CC1` (configuration not stated): the Ki in test [1] turned out to be 32 nM; in test [2], 27 nM.

Consider `N#Cc1ccccc1N1CCN(CCCN2CC(=O)N3CCCC3C2=O)CC1` (configuration not stated), for which the Ki came to 27 nM in test [1] and 17 nM in test [2].

As to `CC(C)C(=O)Nc1cccc(N2CCN(CCCN3CC(=O)N4CCCC4C3=O)CC2)c1` (configuration not stated), the inhibitory constant (Ki) in test [1] stood at 266 nM; in test [2], 1440 nM.

For `CC(C)C(=O)Nc1cccc(N2CCN(CCCN3C(=O)C4CCCCN4C3=O)CC2)c1` (configuration not stated), the Ki in test [1] worked out at 776 nM; in test [2], 4430 nM.

For the compound `CCCOC(=O)c1ccccc1N1CCN(CCCCN2CC(=O)N3CCCCC3C2=O)CC1` (configuration not stated), the values for the Ki in test [1] and in test [2] were 28 nM and 392 nM, respectively.

Regarding `Cc1ccccc1N1CCN(CCCN2CC(=O)N3CCCC3C2=O)CC1` (configuration not stated), the Ki in test [1] was 48 nM; in test [2], 17 nM.

For `O=C1C2CCCCN2C(=O)N1CCCCN1CCN(c2cccc(Br)c2)CC1` (configuration not stated), the Ki in test [1] turned out to be 5.4 nM; in test [2] it was 5.9 nM.

Consider `CCCNC(=O)c1ccccc1N1CCN(CCCCN2C(=O)C3CCCCN3C2=O)CC1` (configuration not stated), for which the Ki in test [1] is 378 nM; in test [2], 521 nM.

For the compound `Nc1cccc(N2CCN(CCCN3C(=O)C4CCCN4C3=O)CC2)c1` (configuration not stated), the figures for the Ki in test [1] and in test [2] were 1180 nM and 393 nM, respectively.

`CCCOC(=O)c1ccccc1N1CCN(CCCN2CC(=O)N3CCCC3C2=O)CC1` (configuration not stated) displayed a Ki in test [2] of 12 nM.

Take `CCCNC(=O)c1ccccc1N1CCN(CCCN2CC(=O)N3CCCCC3C2=O)CC1` (configuration not stated): the Ki turned out to be 4610 nM in test [1] and 811 nM in test [2].

As for `CCCCOc1ccccc1N1CCN(CCCN2C(=O)C3CCCN3C2=O)CC1` (configuration not stated), the results for the Ki in test [1] and in test [2] were 15 nM and 6.4 nM, respectively.

On to `O=C1C2CCCN2C(=O)CN1CCCCN1CCN(c2cccc(C(F)(F)F)c2)CC1` (configuration not stated), for which the Ki turned out to be 5.5 nM in test [1] and 72 nM in test [2].

Turning to `O=C1C2CCCN2C(=O)N1CCCN1CCN(c2cccc(Br)c2)CC1` (configuration not stated), the Ki in test [1] came to 34 nM; in test [2], 25 nM.

Turning to `CCCCOc1ccccc1N1CCN(CCCCN2C(=O)C3CCCCN3C2=O)CC1` (configuration not stated), the inhibitory constant (Ki) in test [1] came out at 2.2 nM; in test [2], 5 nM.

In the case of `N#Cc1ccccc1N1CCN(CCCCN2C(=O)C3CCCN3C2=O)CC1` (configuration not stated), the Ki in test [1] was 4 nM; in test [2], 4.9 nM.

`CC(C)C(=O)Nc1cccc(N2CCN(CCCCN3CC(=O)N4CCCCC4C3=O)CC2)c1` (configuration not stated): the values for the Ki in test [1] and in test [2] were 198 nM and 16140 nM, respectively.

For the compound `CCCOC(=O)c1ccccc1N1CCN(CCCCN2C(=O)C3CCCN3C2=O)CC1` (configuration not stated), the Ki stood at 4.8 nM in test [1] and 41 nM in test [2].

Turning to `O=C1C2CCCCN2C(=O)N1CCCCN1CCN(c2ccccc2Br)CC1` (configuration not stated), the results for the Ki in test [1] and in test [2] were 3.4 nM and 6.2 nM, respectively.

By Ki is commonly meant a dissociation constant, usually derived from enzyme kinetics or from competition with a known ligand. Lower therefore signals tighter binding.
